Assay results: PMC5200953 (Dalton transactions (Cambridge, England : 2003), 2015)
Entries after “also recorded” stand apart in the source; their conditions may differ.

Columns and labels:
[1] = Biodistribution in mice bearing subcutaneous sstr2-transfected HCT116 tumours; type: in vivo; conditions: mouse, n = 4; for tissue uptake at 1 h: 1 h p.i.; for tissue uptake at 4 h: 4 h p.i.; for tissue uptake at 24 h: 24 h p.i.
In short: (§1)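 Mice with subcutaneous sstr2-transfected HCT116 tumours received the 64Cu-labelled test conjugate. Activity was measured in blood, liver, kidney, muscle, bone, adrenal, pancreas and tumour at 1, 4 and 24 h p.i. A blocking group received co-administered Y3-TATE, assessed at 4 h p.i. Tumour-to-blood, -muscle, -kidney and -liver ratios were calculated. n = 4 per group; P-values were reported for group comparisons.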

[2] = tested on: sstr2-transfected HCT116 tumours; assay: as above; type: in vivo
In short: as §1

[3] = tested on: sstr2-transfected HCT116 cells; assay: Cellular internalization assay; type: cell-based
[4] = PET/CT imaging at 2 h p.i. in mice bearing sstr2-transfected HCT116 xenografts; type: in vivo; conditions: mouse, tumour, tumour standard uptake value (SUV), n = 2
In short: (§2)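 PET/CT imaging was done at 2 h p.i. with the 64Cu-labelled test conjugate. Mice bore subcutaneously implanted sstr2-transfected HCT116 xenografts. The blocked mouse was co-administered Y3-TATE (10 mg/kg). Tumour standard uptake value (SUV) was read from the images.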

[5] = tested on: sstr2-transfected HCT116 tumours; assay: as above; type: in vivo; conditions: with the exception of kidneys
In short: as §2

## C[C@@H](O)[C@H](NC(=O)[C@@H]1CSSC[C@H](NC(=O)[C@@H](Cc2ccccc2)NC(=O)Cn2cc(CN3CCCN4CCN(CCCN(CP(=O)(O)O)CC4)CC3)nn2)C(=O)N[C@@H](Cc2ccc(O)cc2)C(=O)N[C@H](Cc2c[nH]c3ccccc23)C(=O)N[C@@H](CCCCN)C(=O)N[C@@H]([C@@H](C)O)C(=O)N1)C(=O)O (64Cu complex, metal not drawn) [Compound 6]
[1]; adrenal, Adrenal uptake
  tissue uptake at 1 h: 1.14 ± 0.46 %ID/g
  tissue uptake at 4 h: 1.24 ± 0.4 %ID/g
[1]; adrenal, Adrenal uptake, blocked with co-administration of Y3-TATE
  tissue uptake at 4 h: 0.37 ± 0.05 %ID/g
[1]; blood, Blood uptake
  tissue uptake at 1 h: 0.34 ± 0.13 %ID/g
  tissue uptake at 4 h: 0.2 ± 0.03 %ID/g
  tissue uptake at 24 h: 0.15 ± 0.06 %ID/g
[1]; blood, Blood uptake, blocked with co-administration of Y3-TATE
  tissue uptake at 4 h: 0.22 ± 0.04 %ID/g
[1]; bone, Bone uptake
  tissue uptake at 1 h: 0.46 ± 0.16 %ID/g
  tissue uptake at 4 h: 0.5 ± 0.24 %ID/g
  tissue uptake at 24 h: 0.35 ± 0.1 %ID/g
[1]; bone, Bone uptake, blocked with co-administration of Y3-TATE
  tissue uptake at 4 h: 0.2 ± 0.04 %ID/g
[1]; kidney, Kidney uptake
  tissue uptake at 1 h: 15.9 ± 3.03 %ID/g
  tissue uptake at 4 h: 21 ± 2.84 %ID/g
  tissue uptake at 24 h: 14.7 ± 2.53 %ID/g
[1]; kidney, Kidney uptake, blocked with co-administration of Y3-TATE
  tissue uptake at 4 h: 16.1 ± 5.03 %ID/g
[1]; liver, Liver uptake
  tissue uptake at 1 h: 1.13 ± 0.16 %ID/g
  tissue uptake at 4 h: 1.3 ± 0.1 %ID/g
  tissue uptake at 24 h: 1.05 ± 0.1 %ID/g
[1]; liver, Liver uptake, blocked with co-administration of Y3-TATE
  tissue uptake at 4 h: 1.32 ± 0.3 %ID/g
[1]; muscle, Muscle uptake
  tissue uptake at 1 h: 0.22 ± 0.15 %ID/g
  tissue uptake at 4 h: 0.07 ± 0.02 %ID/g
  tissue uptake at 24 h: 0.06 %ID/g
[1]; muscle, Muscle uptake, blocked with co-administration of Y3-TATE
  tissue uptake at 4 h: 0.09 ± 0.03 %ID/g
[1]; pancreas, Pancreas uptake
  tissue uptake at 1 h: 6.71 ± 0.22 %ID/g
  tissue uptake at 4 h: 4.41 ± 0.95 %ID/g
  tissue uptake at 24 h: 1.84 ± 0.64 %ID/g
[1]; pancreas, Pancreas uptake, blocked with co-administration of Y3-TATE
  tissue uptake at 4 h: 0.3 ± 0.07 %ID/g
[1]; tumour, Tumour uptake
  tissue uptake at 1 h: 4.73 ± 1.17 %ID/g
  tissue uptake at 4 h: 7.54 ± 1.43 %ID/g
  tissue uptake at 24 h: 4.39 ± 1.71 %ID/g
[1]; tumour, Tumour uptake, blocked with co-administration of Y3-TATE
  tissue uptake at 4 h: 0.69 ± 0.22 %ID/g
[2]; 1, 4, and 24 h p.i.
  kidney uptake, in words: consistently high uptake
  uptake in sstr2-expressing organs (adrenal, pancreas, tumour), in words: high tracer uptake
[2]; 4 h p.i., P < 0.0001, n = 4
  blocking of tumour uptake by co-administered Y3-TATE: 91%
[2]; 4 h p.i., P = 0.0051, n = 4
  blocking of adrenal uptake by co-administered Y3-TATE: 70%
[2]; inferred from relatively low liver activity
  in vivo stability of the copper complex, in words: reasonable in vivo stability
[2]; p.i., n = 4
  time of maximum tumour uptake: 4 h
[3]; after 4 h, sstr2-transfected HCT116 cells
  internalized: 38 %ID/mg protein
[3]; cells pre-incubated with excess Y3-TATE, P < 0.0001, n = 3
  surface bound, and thus internalized 6, blocked by excess Y3-TATE: More than 95%
[3]; sstr2-transfected HCT116 cells
  internalization, in words: internalized rapidly and specifically; also recorded: quickly bound to the cell surface, and was steadily internalized
[4]
  SUV at 2 h: 2.25 ± 0.49 SUV
[5]
  tumour uptake and contrast by PET/CT, in words: excellent tumour uptake and contrast
